Results collected from several papers.
Lines come from different studies, so protocols differ.
Target: Serine/threonine-protein kinase Sgk2 (SGK2, Homo sapiens, UniProt Q9HBY8)
Residues used in one study (Q9HBY8 1-367): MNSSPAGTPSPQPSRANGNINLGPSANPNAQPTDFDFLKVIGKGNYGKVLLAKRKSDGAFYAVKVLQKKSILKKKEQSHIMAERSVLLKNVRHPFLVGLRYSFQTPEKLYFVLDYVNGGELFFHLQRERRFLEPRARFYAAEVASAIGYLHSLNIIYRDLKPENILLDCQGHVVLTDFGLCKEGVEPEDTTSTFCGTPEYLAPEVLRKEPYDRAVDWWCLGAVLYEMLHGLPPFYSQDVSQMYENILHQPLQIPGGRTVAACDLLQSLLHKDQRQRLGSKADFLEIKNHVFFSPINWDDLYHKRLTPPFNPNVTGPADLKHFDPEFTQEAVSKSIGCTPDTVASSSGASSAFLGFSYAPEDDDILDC

With Cc1ccc(C(=O)Nc2ccc(CN3CCN(C)CC3)c(C(F)(F)F)c2)cc1C#Cc1cnc2cccnn12 the remaining activity was 76% (enzyme activity; inhibitor; 23.5 nM).
With COc1cc(Cl)c(C(=O)N[C@@H](CN[C@H]2CC[C@@H](N)CC2)Cc2ccc(C#N)cc2)cc1-c1ccc(CN[C@H](C)c2ccc(C)cc2)o1 the remaining activity was 82% (enzyme activity; inhibitor; 1 µM).
CN1CC(Oc2cnc(C#N)cc2-c2ccn3nc(NC(=O)C4CC4)cc3c2)C1 gave an inhibition of -2% (enzyme activity; inhibitor; 1 µM).
The remaining binding of CC(=O)c1c(NS(C)(=O)=O)c2cc(-c3ccc(Cl)cc3)c(-c3ccc(Cl)cc3Cl)nc2n(C)c1=O is reported as 92% (cell-free assay; competition with immobilised ligand; 1 µM).
With N#CCCc1ccc2c(c1)-c1[nH]c3ccc([N+](=O)[O-])cc3c1CC(=O)N2 the remaining signal was 114% (cell-free assay; 0.5 µM).
The inhibition of COc1cc2ncnc(Nc3ccc(Oc4ccccc4)cc3C)c2cc1OC is reported as -4% (enzyme activity; inhibitor; 1 µM).
For CN([C@@H]1CCc2c(CC(=O)O)c3cc(S(C)(=O)=O)ccc3n2C1)S(=O)(=O)c1ccc(F)cc1, the remaining binding was 100% (cell-free assay; competition with immobilised ligand; 1 µM).
CC(C)(C)c1nc2c(s1)c1nc(N)ncc1c1ccc(NS(=O)(=O)c3c(F)cccc3F)c(F)c12 has a remaining activity of 91% (enzyme activity; inhibitor; radiometric; 1 µM).
For CNC(=O)Nc1ccc2c(c1)CC[C@@]21OC(=O)N(CC(=O)N(Cc2ccc(F)cc2)[C@@H](C)C(F)(F)F)C1=O, the remaining binding was 100% (cell-free assay; competition with immobilised ligand; 1 µM).
With CCCOc1ccc(OC)c(F)c1C(=O)c1ccc(C(=O)N[C@@H]2CNC[C@H]2NC(=O)c2ccc3[nH]ncc3c2)cc1 the remaining activity was 1% (enzyme activity; inhibitor; 10 µM).
With O=C(Nc1cnn(-c2csc(C(=O)NC3COC3)c2)c1)Nc1ccccc1Cl the remaining activity was 101% (enzyme activity; inhibitor; 5 µM).
Cc1ccc(Nc2nccc(N(C)c3ccc4c(C)n(C)nc4c3)n2)cc1S(N)(=O)=O gave an inhibition of 5% (enzyme activity; inhibitor; 0.3 µM).
With O=C(NS(=O)(=O)c1ccc(NCC2CCOCC2)c([N+](=O)[O-])c1)c1ccc(N2CCN(Cc3ccc(C(F)(F)F)cc3-c3ccc(Cl)cc3)CC2)cc1Oc1cnc2[nH]ccc2c1 the remaining binding was 100% (cell-free assay; competition with immobilised ligand; 1 µM).
The remaining activity of Cc1sc(C(=O)NC2COC2)cc1-n1cc(NC(=O)Nc2c(F)cccc2Cl)cn1 is reported as 97.2% (enzyme activity; inhibitor; 10 µM).
Nc1cnc(N2CCc3cc(S(=O)(=O)Nc4c(F)cc(Cl)cc4F)cc(N4CCCC4=O)c32)nc1 gave a remaining binding of 76% (cell-free assay; competition with immobilised ligand; 1 µM).
Cn1cnc(Br)c1C1=CN(c2ncnc3[nH]cnc23)CCS1 gave an inhibition of 82.2% (enzyme activity; inhibitor; radiometric; 2 µM).
With O=C1Nc2ccc(Cl)cc2C1=Cc1cc(Cl)c(O)c(Cl)c1 the remaining signal was 89.2% (cell-free assay; 0.5 µM).
With NS(=O)(=O)c1cc(NC(=O)C2(c3ccccc3Cl)CC2)ccc1Oc1cccc(Cl)c1 the remaining binding was 100% (cell-free assay; competition with immobilised ligand; 1 µM).
CNC(=O)c1cc(Oc2ccc(NC(=O)Nc3ccc(Cl)c(C(F)(F)F)c3)cc2)ccn1 has an inhibition of -2% (enzyme activity; inhibitor; 10 µM).
CO[C@H]1CC[C@H](CNc2ccc(S(=O)(=O)NC(=O)c3ccc(N4CCN(CC5=C(c6ccc(Cl)cc6)CC(C)(C)CC5)CC4)cc3Oc3cnc4[nH]ccc4c3)cc2[N+](=O)[O-])CC1 has a remaining binding of 91% (cell-free assay; competition with immobilised ligand; 1 µM).
With CCN(CC)CCNC(=O)c1c(C)[nH]c(/C=C2\C(=O)Nc3ccc(F)cc32)c1C the inhibition was 4% (enzyme activity; inhibitor; 0.3 µM).
